Compound activity deposited in PubChem by several laboratories.
This is a sample that favours compounds with a hit; in the whole collection about 9.3% have one here.
DAT uptake mod – changed hDAT dopamine uptake under cocaine IC80, either direction, primary screen, cocaine antagonist project, cell-based, LLC-PK1 hDAT, [14C]-dopamine uptake, MLSMR | hit rate 1.3% among 110,000 | Sodium-dependent dopamine transporter (Homo sapiens), Q01959 | B-score at 10 µM | LLC-PK1 hDAT cells, [14C]-dopamine uptake with cocaine IC80; actives deviate in either direction | AID 449768, 2010;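 active = Z score or B-score, a plate-position-corrected score, falls beyond the plate's 99.7% confidence bounds, in either direction; inactive = both scores lie inside the 99.7% bounds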;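 note: scored against the spread of the other compound wells on the same plate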
Target sequence (Q01959 whole entry, looked up): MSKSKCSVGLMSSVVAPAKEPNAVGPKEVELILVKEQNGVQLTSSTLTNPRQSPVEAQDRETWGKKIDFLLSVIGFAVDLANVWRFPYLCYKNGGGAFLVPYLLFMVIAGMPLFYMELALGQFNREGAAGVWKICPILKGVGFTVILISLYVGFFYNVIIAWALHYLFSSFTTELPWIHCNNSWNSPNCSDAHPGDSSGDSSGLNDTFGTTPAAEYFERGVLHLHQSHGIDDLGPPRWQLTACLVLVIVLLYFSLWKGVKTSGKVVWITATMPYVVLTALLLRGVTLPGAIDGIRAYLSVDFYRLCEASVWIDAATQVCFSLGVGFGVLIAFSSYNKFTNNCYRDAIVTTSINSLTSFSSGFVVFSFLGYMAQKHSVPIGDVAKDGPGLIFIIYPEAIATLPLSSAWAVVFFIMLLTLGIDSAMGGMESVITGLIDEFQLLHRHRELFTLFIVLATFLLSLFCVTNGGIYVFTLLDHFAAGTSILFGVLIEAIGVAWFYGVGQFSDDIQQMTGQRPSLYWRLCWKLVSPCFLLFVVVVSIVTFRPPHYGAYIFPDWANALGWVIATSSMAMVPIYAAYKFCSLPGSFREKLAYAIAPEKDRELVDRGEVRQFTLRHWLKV
E coli WT exp – growth inhibitors of wild-type E. coli, primary screen, strain BW25113, expanded library, OD600. OD600 absorbance. growth inhibition, % at 100 µM. hit rate 0.15% among 98,000. AID 710, 2007;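 active = growth inhibition above about 50% at one test dose, limit read from the data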;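 note: growth measured after 20 h incubation at 37 °C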
PostGolgi ctrl – growth inhibition of yeast control strain, primary screen, counter-screen for post-Golgi transport modulator project | hit rate 5% among 98,000 | AID 738, 2007 | inhibition, % at 10 µM | efflux-deficient yeast background strain, growth absorbance A615, 16 h
Ecoli tolC – growth inhibitors of E. coli tolC mutant, primary screen, strain BW25113 ΔtolC::kan, 384-well | OD615 | growth inhibition, % at 10 µM (by protocol) | hit rate 2.2% among 65,000;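 active = growth inhibition at or above a cutoff equal to the mean over every tested compound plus 3 SD, cut at about 60% in these data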;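 note: growth measured after 20 h incubation at 37 °C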
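Doses: one dose of 10 µM final / Material: E. coli BW25113 ΔtolC::kan, tolC deletion mutant strain / Buffer or medium: LB with kanamycin 50 µg/mL / Evaluation: percent growth inhibition / Detection: optical density read at 615 nm / Incubation: 37 °C, 20 h exposure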
D1 allo mod – D1 CRE-luciferase signal change, two-sided – cell-based, HEK293 D1, dopamine EC30, D1 allosteric modulator project, primary screen; B-score at 10 µM; AID 641, 2007; dopamine EC30 potentiation; actives deviate in either direction; hit rate 5.9% among 58,000;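 active = luminescence count or its row- and column-corrected plate score outside the 99.7% band of the plate's sample wells, on either side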
PostGolgi yeast – phenotypic screen on post-Golgi transport, primary screen. AID 739, 2007. inhibition, % at 10 µM. hit rate 0.9% among 98,000. post-Golgi transport phenotypic cell assay;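 note: yeast cells grown in 1536-well plates; yeast grown about 18 h at 30C before absorbance read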
Numbers without * were called inactive; x = no result given. Cut-off read from the data, not from the text of the source, unless noted: active = inhibition above about 30%; inactive = the rest.

SMILES | DAT uptake mod | E coli WT exp | PostGolgi ctrl | Ecoli tolC | D1 allo mod | PostGolgi yeast
CCCN1CCC2(CC1)C(C#N)=C(N)Oc1c2sc2nc(C)cc(C)c12 | 0.049 | -4 | -6 | x | x | -3
CCOC(=O)C(C(C)=O)C(c1ccc(OC)cc1)C(C(C)=O)C(=O)OCC (stereo not drawn) | 0.0094 | -4 | 11 | -5 | 0.19 | -10
Cc1ccc2oc(=O)n(Cc3ccccc3OC(C)C)c2c1 | -1 | 4 | 18 | 99* | -0.23 | 0
Cc1noc(C)c1CSc1nnc2ccccn12 | -1.3 | 1 | 6 | x | x | -1
CCOC(=O)C[n+]1c(C)ccc2c1CCC2 | -0.62 | x | x | x | x | x
O=C(Nc1ccc2nc(-c3ccco3)c(-c3ccco3)nc2c1)N1CCCCCC1 | 0.048 | -4 | 1 | 1 | -4.5* | -2
Cc1cc(F)ccc1NCc1cc2c(cc1[N+](=O)[O-])OCO2 | -8* | 2 | 2 | x | x | 6
CN(CCC#N)C(=O)CSc1ncnc2sc(-c3ccccc3)cc12 | 1.6 | -10 | 20 | 27 | -0.024 | -5
CCC[C@@H]1CCCO[C@@](C(=O)NCCN2CCOCC2)(C(F)(F)F)C1 | -0.22 | x | x | x | x | x
Clc1ccccc1CN(Cc1ccccc1)c1ncnc2nc[nH]c12 | 2 | -2 | 52* | 23 | -0.26 | -8
COc1cccc(N2C(=O)C3C(C2=O)C2C=CC3C23CC3)c1 (stereo not drawn) | -0.049 | -8 | 12 | -12 | x | 0
COC(=O)c1ccccc1NC(=O)CSc1nnnn1C1CCCCC1 | 0.027 | -2 | 30 | 49 | 1.4 | 5
O=C(NCCSCc1ccc(Cl)cc1Cl)c1ccc(CN2CCOCC2)cc1 | 3.2* | 14 | 31* | x | x | 76*
CCOc1ccc(N(CC(=O)Nc2cccc(Cl)c2)S(=O)(=O)c2c(C)noc2C)cc1 | -0.87 | 3 | 45* | 73* | -0.75 | 7
O=C(CCCCCN1C(=O)CCC1=O)Nc1ccc(Cl)c(C(F)(F)F)c1 | -1 | 9 | -6 | x | x | -16
COc1ccc(-c2nc(N)ncc2-c2csc(C)n2)c(O)c1 | 0.33 | -2 | 4 | -18 | x | -5
Cc1ccc(OCCCn2c(CO)nc3ccccc32)cc1 | 0.71 | 9 | 7 | 38 | -1.3 | 37*
Cc1ccccc1COCCN1CCN(S(=O)(=O)c2ccccc2)CCC1=O | -0.1 | x | x | x | x | x
CCc1ccc(S(=O)(=O)NCc2csc(-c3ccccc3)n2)s1 | -0.2 | -12 | 36* | 46 | 1.3 | 15
CCN(CC)S(=O)(=O)c1ccc(C(=O)N2CCCCC2)cc1 | -0.0095 | 0 | 4 | x | x | 11
O=c1c(Cl)nc2cc(Cl)ccc2n1CCNc1ncc(C(F)(F)F)cc1Cl | 1.5 | -2 | 99* | x | x | 76*
COc1ccc(N/N=C(\C=N\O)C(=O)c2ccc(OC)cc2)cc1 | 0.42 | -5 | 35* | x | x | 8
COc1ccc(CCN2C(=O)C3C4CC(C5C(C(=O)N/N=C\c6ccc(Cl)cc6)=NOC45)C3C2=O)cc1OC (stereo not drawn) | 0.34 | 12 | 4 | x | x | -6
CCOC(=O)C1CCN(c2nc3cc(OC)ccc3cc2C#N)CC1 | 0.23 | -8 | 16 | 75* | -0.035 | 3
CCOC(=O)C1=C(C)NC(=O)C(C(N)=O)C1c1ccccc1 (stereo not drawn) | 0.73 | 1 | 33* | -13 | 0.62 | 2
CCc1nnc(NC(=O)c2ccc(-c3cccc(C(F)(F)F)c3)o2)s1 | -7.6* | -5 | 13 | -13 | -0.71 | 5
N#C/C(=C\c1cn[nH]c1-c1ccccc1)C(=O)NC1CCCCCC1 | 2.1 | 3 | 11 | x | x | -6
Cc1cc(NC(=O)c2ccccc2)sc1C | 0.079 | 54* | -4 | 98* | -2.9* | 16
